Test results as given in the EternaBench riboswitch data.

Tested on: MS2 coat protein
Experiment: apparent Kd, MS2 coat protein; higher = weaker binding; RNA-MaP array; FMN 200 µM where present
Method in brief: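 Green signal from SNAP-549-labelled MS2 coat protein was normalised to red-channel RNA signal and to the median Fmax of control clusters. The protein was titrated from 0.7 or 1.5 nM, doubling to 3 µM, without and then with constant ligand, over designs transcribed by stalled E. coli RNA polymerase on Illumina sequencing-chip clusters, in 100 mM Tris-HCl pH 7.5, 80 mM KCl, 4 mM MgCl2, BSA, DTT, yeast tRNA and Tween-20. The apparent Kd is the median of filtered per-cluster binding-curve fits.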

[1] = designed as: OFF switch for flavin mononucleotide, no ligand
[2] = ligand present: flavin mononucleotide, designed as: OFF switch for flavin mononucleotide
[3] = designed as: ON switch for flavin mononucleotide, no ligand
[4] = ligand present: flavin mononucleotide, designed as: ON switch for flavin mononucleotide

Row | Sequence | apparent Kd [1] [nM] | apparent Kd [2] [nM] | apparent Kd [3] [nM] | apparent Kd [4] [nM]
1 | GUUAGCUCGUGAGGAUAUACAACACUGCUUCGGCAGUGUAUUAAGAUCACAUGAGGAUCACCCAUGUAGAAGGCACGAGCUGAU | 12.8 | 256 | – | –
2 | CUUUCGUGAGGAUAUGUGGCUUCGAUCGUAAAAUCGAGGCUACAGAAGGCACAUGAGGAUCACCCAUGUUCCUC | 36.2 | 528 | – | –
3 | AACAUGUCAGGAUAUGACUAAGGUGCUCGGUUGAGCCCUUAUCAGAAGGGACAUGAGGAUCACCCAUGUUCCGA | 17.8 | 21.1 | – | –
4 | GCGCUUAUACAGAAGGCCAGAGACAUGAGGAUCACCCAUGUUAGAUGGUGGAGGAUAUGUGUUUUAUUACAGAUAGUUGAGCGC | – | – | 6.38 | 6.13
5 | AUGCAACAUGAGGAUCACCCAUGUGAGGAUAUCGUAUACUACUGUUGCAAUACUUAGACGAGAAGGCACACCGU | 166 | 174 | – | –
6 | UGACUGCGUAGAAUUAGCAGCUGACAGGAUAUGACAUGAGGAUCACCCAUGUGAAAUAAGAAGAGUCAGAAGGGUCACGACACA | 9.51 | 8.79 | – | –
7 | AAGAAUAGAAAGAUUAAUAUGAAUACAUGAGGAUCACCCAUGUAGGAUAUCGACGUCAAUGACGUCGAGAAGGACAAAAUAAAU | 9.44 | 9.55 | – | –
8 | AGACCCAUGACAUGAGAUGACAUGAGGAUCACCCAUGUUUACGAGGAUAUGUUGAUGAAACAUCAACAGAAGGUGUAAUGGGCU | 21.2 | 28.9 | – | –
9 | UUAUUAUGUGUAGGAUAUGCAUAUUAUCAUUAUGCAGAAGGACAUGAGGAUCACCCAUGUAUAUUAUUAUUAUAUAUUAUAUAU | 15.5 | 12.6 | – | –
10 | AGUAAGAUGCAGAAGGUGUCAGCGAGAGCUACGACAUGAGGAUCACCCAUGUACUAGUGAGAGUACGAGGAUAUGCAUCUUACA | – | – | 37.3 | 13.9
11 | CAAAGGUGAGGAUAUGCAUAACUAUGACGAAAGUCAUAAACACAUGAGGAUCACCCAUGUAGAAGGCACCACAA | 23.9 | 18.3 | – | –
12 | GCAGCUAAUAUUAUACAUGAGGAUCACCCAUGUUACAUGUGUAAGGAUAUUGAUGUUUAUAUAAACAAGAAGGUACGAAGCUGC | – | – | 20.5 | 13.1
13 | GACAUGAGGAUCACCCAUGUACAGAUAGAGGAACUCUAAUUGAGAAGGGACUUGAAACAAUCAUGUCAGGAUAUCAGUGGCGAC | – | – | 86.7 | 41
14 | UGUUGUAUUACAGGAUAUCUAGUAUUUUUAUCUAGAGAAGGGUAUUCACAUGAGGAUCACCCAUGUAUAUACGAGGAAGUUGUG | – | – | 33.1 | 33.2
15 | AAUAACAGAGGAUAUACUAUUUUAUGUAUUUAUUAUUUUAAACAUGAGGAUCACCCAUGUAGAAGGCUGAGUAA | 23.8 | 21.3 | – | –
16 | UAAUAAUAAUAAUAGCAGAAUUACAUGAGGAUCACCCAUGUAUAGGAUAUCGUCAGGAAUACUGACGAGAAGGAUACAUACUGC | 17.8 | 25.6 | – | –
17 | CGCUGUCAUGCAGGAUAUGCAUUGGAUUACAAUGCAGAAGGGCGAUUACAUGAGGAUCACCCAUGUGUAGACAGUGAAGAAAAG | – | – | 145 | 13.8
18 | GCGUGGUUCUAGAAGGUGCUAGCGAUAAGCUAGCAAGGAUAUAGACAUGAGGAUCACCCAUGUCUAUGUGAAAUAGACACACGC | 4.75 | 4.62 | – | –
19 | GGUGGACAUGAGGAUCACCCAUGUGAGGAUAUCGGCUGGUACGUGUUGGCUGGCAUCUCGAGAAGGCACAUCGU | 56.2 | 135 | – | –
20 | AGGAGACAUGAGGAUCACCCAUGUGCACGUGGAGGAGGAUAUGCUAGUAGAAGAUAGAAUGCAGAAGGCCUAAGAA | – | – | 72.9 | 84.8
21 | AGUAACAGAGGAUAUACUGUUUUAUGUGUUUAUUAUUUUGAACAUGAGGAUCACCCAUGUAGAAGGCUGAAUAA | – | 21.9 | – | –
22 | ACCAUUUACUAAUUAUCUAUACAUGAGGAUCACCCAUGUUAAGAGGAUAUCAUCGUUCGCCGCGAUGAGAAGGCUUAGCAUUCG | 48.8 | 154 | – | –
23 | CGCACUGAUAGAGGAUAUGUUGUACAUGAGGAUCACCCAUGUGUUUUUGUAUCAAUAUUAGUGAAACAGAAGGCUAUUAGUGCG | 5.65 | 4.65 | – | –
24 | GGUGCUAUGUAGAAGGCAGAUCUGAUUCAGAUCUGAGGAUAUACAUGAGGAUCACCCAUGUUAUGCACCAGCACGAGAGUGCAG | 8.07 | 14 | – | –
25 | AAAGUCUAUUGAGGAUAUCGUUAUCAAAGAUAAUGAGAAGGCAAACAAUCAUGAGGACAUGAGGAUCACCCAUGUUGUGACCAU | – | – | 22.3 | 13.4
26 | ACAUGAGGAUCACCCAUGUGGACAUAGGAUAUUGGUGGUCAGGCGUGUUAUACAGGAUAGGUCUGCGAGAAGGGUGUGCGUUGC | – | – | 84.9 | 75
27 | GUCAUCAUAUGAGGAUAUGACACCGAAACGGUGUCAGAAGGCAUGUCGAUAGACAUGAGGAUCACCCAUGUUUACAUGAUGACA | – | – | 84.3 | 19.7
28 | GAGAAUACACUCGUCUCCGCUCAACCAGAAGGGCAUGAUAAUAUUACAUGAGGAUCACCCAUGUUGCAGGAUAUGGUGAGCCUC | – | – | 141 | 58.9

Row | Sequence | apparent Kd [1] [nM] | apparent Kd [2] [nM] | apparent Kd [3] [nM] | apparent Kd [4] [nM]
29 | AUGCCCGGAGGAUAUACACUAAAAGUCCGGUGCUAGGGUAGACAUGAGGAUCACCCAUGUAGAAGGCCGAGGCA | 53.2 | 101 | – | –
30 | AUAUAAUAUCAGGAUAUGACUAGCCUCGGCUAGUCAGAAGGGAUGACAUGAGGAUCACCCAUGUGAUCAUAUAU | 32.8 | 156 | – | –
31 | CCUCCACAUGAGGAUCACCCAUGUCAGGAUAUCGUGUGCGCGUUUUCGGUCUUUCGCGCGAGAAGGGACGUCUG | 26.9 | 30.1 | – | –
32 | AAUUUACAGCUAGGAUAUACAUGAGGAUCACCCAUGUAAUCAUAUGAUGUUAUCAUUGUAUGAGUGUAGAAGGAGCAAAUAAGA | 7.72 | 6.34 | – | –
33 | UGGUACUAGGGAGGAUAUGGGAAGAUACAUGAGGAUCACCCAUGUUUAAGAAUGCCGAGAGGCAACUAGAAGGCCCUUGUACCU | – | – | 444 | 19.3
34 | ACUAGAUGAGGAUAUACACAUUUUAGUGUUCCUCUAGAUUAACAUGAGGAUCACCCAUGUAGAAGGCAUCAUUU | 78.5 | 231 | – | –
35 | AAUUAUUUACAGAAGGAGUAAGAUUAUGUAUUACUAGGAUAUGUUCACAUGAGGAUCACCCAUGUACUAGUUGGUUUUUUAUGU | 10.5 | 17.1 | – | –
36 | UGUCGGAGCAGAGGAUAUUACAUGAGGAUCACCCAUGUAUGAACCAAUAGCUGGAAACAGCAAUGUGAGAAGGCUGCUCCGACA | 5.47 | 52.3 | – | –
37 | AAACACGGACAUGAGGAUCACCCAUGUGGCGAAAGCCUUGGAAGAAGGCCGAUUGCAAAGCAAUCGGAGGAUAUUCAUACCGUG | – | – | – | 5.57
38 | CAGUACUGAGGAUAUACAUGAGGAUCACCCAUGUGUUCCAGCUAGGAAGCUAGCAAAAGUAGAAGGCAGUACUG | 26.2 | 276 | – | –
39 | CAGCCCUGAGGAUAUCCCUCCUUGUACAUGAGGAUCACCCAUGUUCUCCUCUGGGCUUUGGGAGAAGGCAGGUCUC | 26.8 | 26.4 | – | –
40 | AGCGGUGCAGGAUAUGGCCGAUCCCACAUGAGGAUCACCCAUGUAAAUAAAAUAAGAUCUCCAGAAGGGCAUCGCA | 30.4 | 15.6 | – | –
41 | AAUAUGUUGCAGAAGGCCAUGUUGUGGUAGUGCCUCAUGACAUGAGGAUCACCCAUGUCUGUGAUGGAGGAUAUGCAAUAUAUU | 8.15 | 37 | – | –
42 | CUAUAUAAUACCUCAUGUACAUGAGGAUCACCCAUGUUAACAAAGGAUAUAUUUAUAUUAAUAAAGUAGAAGGUUGUACUAUUU | 19.5 | 17.1 | – | –
43 | UACAAUGGAGGAUAUAUGGUCAUACACAUGAGGAUCACCCAUGUCGCGAGUCGUGUAUCCAUAGAAGGCUGUAGUG | 13.7 | 15.6 | – | –
44 | GUUCUUCCUGUAAGGAUAUCCAUGUAUCAAAGCAUGGAGAAGGUACAUGAGGAUCACCCAUGUCACCCGCGUUA | 20.2 | 45.3 | – | –
45 | UUGGACGUCGUAGGAUAUGUAGGAUAUUCCUACAUGAGGAUCACCCAUGUUCACAUGGAAGAAGGACAGAAGGACGAUGUCCAU | – | – | 502 | 5.8
46 | AGGAGAAAUGUAGGAUAUGGGCGGGCAUAUGGGCAAAGCGCAUAUGCCCGCCCAGAAGGACAUGAGGAUCACCCAUGUUUCCCU | 13.2 | 11.1 | – | –
47 | UUAAAUCAUGUAGGAUAUGCAUGGCGAAGCUACGCAGAAGGACAUGAGGAUCACCCAUGUUAAAGCUUCCGAGUUCGGAGGCAA | 114 | 266 | – | –
48 | UGUCGGAGCAGAGGAUAUACAUGAGGAUCACCCAUGUAAAUGAAAGAUAGCUCGAAACGAGCAAAGUAGAAGGCUGCUCCGACA | 14.9 | 24.7 | – | –
49 | AGAUACAACCAGAAGGACAUGAGGAUCACCCAUGUAGGAUAUGGGUUACACGUGCCUGGGAAGUGUAACGACGCUACGAAGAGU | – | – | 31.4 | 8.3
50 | UCAGGCUUCGAGAAGGACAUGAGGAUCACCCAUGUGCGUGUAAAACAGCCAAAAGGCUGCAUCAUGUAGGAUAUCGGAGUCUGC | 279 | 192 | – | –
51 | GGCGGUAAUGAGAAGGGUCACAUGAGGAUCACCCAUGUGCUCUUCGCCGUGACAGGAUAUCAUUGCCGUCAGGUUAGAUUUUUG | 7.99 | 25.4 | – | –
52 | AAGAGUGCAGGAUAUACUUGGUAGGGUAAGAUGAGUGAGUGACAUGAGGAUCACCCAUGUAGAAGGGCAGAGAG | 121 | 132 | – | –
53 | AAUAAUAAUGUCAGGAUAUCUAGAGCUUCGGCUCUAGAGAAGGGACAUGAGGAUCACCCAUGUCACUCAAUAAU | 16.2 | 27.2 | – | –
54 | AAGAAGUUAGGAUAUGCUGCUCGUCACAAAAGUGAUGAGUAGCAGAAGGAACAUGAGGAUCACCCAUGUAAAGA | 32.3 | 22.9 | – | –
55 | UGGUACAUGGGAGGAUAUCCUCAAGACAUGAGGAUCACCCAUGUAAAUUAUAAGCCGAAAGGCAUGGAGAAGGCCCAUGUACCU | – | – | 96.3 | 20.2
